Data published in ChEMBL document CHEMBL1152830, “Synthesis of 2-sulfanyl-6-methyl-1,4-dihydropyrimidines as a new class of antifilarial agents” (Eur J Med Chem, 2008).
Active and inactive are the calls of the source. The rule behind the calls is not given here.

How the values were obtained:
Brugia malayi [1] = test: Antifilarial activity against Brugia malayi sub-periodic strain at 100 uM by MTT reduction assay; format: functional
How it was run: (§1)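 MTT reduction was measured on adult B. malayi worms after in vitro drug exposure. Each result is percent inhibition of MTT reduction relative to vehicle control, given as mean ± SD.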

Brugia malayi [2] = test: Antifilarial activity against Brugia malayi sub-periodic strain assessed as complete loss of motility at 100 uM; format: functional, organism-based
How it was run: (§2)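 Adult B. malayi worms kept in vitro with compound, then motility scored. The worms were also moved to fresh drug-free medium at 37 °C for 30 min to judge whether paralysis was irreversible. The vehicle served as control.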

Brugia malayi [3] = test: Antifilarial activity against Brugia malayi sub-periodic strain assessed as motility at 25 uM; format: functional, organism-based; how it was run: as §2
Brugia malayi [4] = test: Antifilarial activity against Brugia malayi sub-periodic strain assessed as motility at 50 uM; format: functional, organism-based; how it was run: as §2
Brugia malayi [5] = test: Antifilarial activity against Brugia malayi sub-periodic strain at 25 uM by MTT reduction assay; format: functional; how it was run: as §1
Brugia malayi [6] = test: Antifilarial activity against Brugia malayi sub-periodic strain assessed as motility at 100 uM; format: functional, organism-based; how it was run: as §2
Brugia malayi [7] = test: Antifilarial activity against Brugia malayi sub-periodic strain at 50 uM by MTT reduction assay; format: functional; how it was run: as §1
Mastomys coucha = test: Toxicity against Mastomys coucha assessed as mortality at 50 to 100 mg/kg, ip for 5 days measured after 15 days; format: organism-based; set-up: dose 50-100 mg/kg, route intraperitoneal; settings: in vivo, 360 h
How it was run: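 Normal (uninfected) Mastomys coucha received the compound i.p. once daily for 5 days. Animals were watched for mortality and for adverse effects on general and gross health during dosing and for up to 15 days after treatment.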

Brugia malayi [8] = test: Embryostatic activity against transplanted adult worms of Brugia malayi sub-periodic strain in Meriones unguiculatus assessed as sterilized female worms at 100 mg/kg, ip for 5 days; format: functional; settings: route intraperitoneal
How it was run: (§3)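 Meriones unguiculatus (jirds) carrying transplanted adult B. malayi were dosed i.p. once daily for 5 days, 5 animals per group. Microfilariae in the peritoneal cavity were checked. Live male and female worms and sterilized females were counted. Results are percent relative to untreated controls, given as mean ± SD.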

Brugia malayi [9] = test: Antifilarial activity against Brugia malayi sub-periodic strain assessed as complete loss of motility at 25 uM; format: functional, organism-based; how it was run: as §2
Brugia malayi [10] = test: Antifilarial activity against transplanted adult worms of Brugia malayi sub-periodic strain in Meriones unguiculatus assessed as reduction in worm burden 100 mg/kg, ip for 5 days relative to control; format: functional; set-up: scale not given: the % may be the effect or the level left; settings: route intraperitoneal; how it was run: as §3
Brugia malayi [11] = test: Antifilarial activity against Brugia malayi sub-periodic strain in Mastomys coucha assessed as reduction in worm burden at 100 mg/kg, ip for 5 days relative to control; format: functional; set-up: scale not given: the % may be the effect or the level left; settings: route intraperitoneal
Brugia malayi [12] = test: Antifilarial activity against Brugia malayi sub-periodic strain in Mastomys coucha assessed as reduction in worm burden at 50 mg/kg, ip for 5 days relative to control; format: functional; set-up: scale not given: the % may be the effect or the level left; settings: route intraperitoneal
Brugia malayi [13] = test: Embryostatic activity against Brugia malayi sub-periodic strain in Mastomys coucha assessed as sterilized female worms at 50 mg/kg, ip for 5 days; format: functional; settings: route intraperitoneal
Brugia malayi [14] = test: Antifilarial activity against Brugia malayi sub-periodic strain assessed as complete loss of motility at 50 uM; format: functional, organism-based; how it was run: as §2
Brugia malayi [15] = test: Antifilarial activity against Brugia malayi sub-periodic strain in Mastomys coucha assessed as microfilarial count at 50 mg/kg, ip for 5 days measured after 8 days; format: functional; settings: route intraperitoneal
Brugia malayi [16] = test: Embryostatic activity against Brugia malayi sub-periodic strain in Mastomys coucha assessed as sterilized female worms at 100 mg/kg, ip for 5 days; format: functional; settings: route intraperitoneal
Brugia malayi [17] = test: Antifilarial activity against Brugia malayi sub-periodic strain in Mastomys coucha assessed as microfilarial count at 100 mg/kg, ip for 5 days measured after 8 days; format: functional; settings: route intraperitoneal
Brugia malayi [18] = test: Antifilarial activity against transplanted adult worms of Brugia malayi sub-periodic strain in Meriones unguiculatus assessed as reduction in worm burden 12.5 mg/kg, ip for 5 days relative to control; format: functional, organism-based; set-up: dose 12.5 mg/kg; how it was run: as §3
Brugia malayi [19] = test: Antifilarial activity against Brugia malayi sub-periodic strain at 200 uM by MTT reduction assay; format: functional, organism-based; how it was run: as §1
Brugia malayi [20] = test: Embryostatic activity against Brugia malayi sub-periodic strain in Mastomys coucha assessed as sterilized female worms at 25 mg/kg, ip for 5 days; format: functional; settings: route intraperitoneal
Brugia malayi [21] = test: Antifilarial activity against Brugia malayi sub-periodic strain in Mastomys coucha assessed as reduction in worm burden at 25 mg/kg, ip for 5 days relative to control; format: functional; set-up: scale not given: the % may be the effect or the level left; settings: route intraperitoneal
Brugia malayi [22] = test: Antifilarial activity against Brugia malayi sub-periodic strain assessed as sluggish motility at 400 uM; format: functional, organism-based; how it was run: as §2
Brugia malayi [23] = test: Antifilarial activity against Brugia malayi sub-periodic strain in Mastomys coucha assessed as microfilarial count at 25 mg/kg, ip for 5 days measured after 8 days; format: functional; settings: route intraperitoneal
Brugia malayi [24] = test: Embryostatic activity against transplanted adult worms of Brugia malayi sub-periodic strain in Meriones unguiculatus assessed as sterilized female worms at 12.5 mg/kg, ip for 5 days; format: functional; settings: route intraperitoneal; how it was run: as §3
Brugia malayi [25] = test: Antifilarial activity against Brugia malayi sub-periodic strain assessed as motility at 200 uM; format: functional, organism-based; how it was run: as §2
Brugia malayi [26] = test: Antifilarial activity against Brugia malayi sub-periodic strain at 400 uM by MTT reduction assay; format: functional, organism-based; how it was run: as §1
Brugia malayi [27] = test: Antifilarial activity against Brugia malayi sub-periodic strain assessed as sluggish motility at 25 uM; format: functional, organism-based; how it was run: as §2

Compound: CCOC(=O)C1=C(C)NC(SCc2ccccc2)=NC1c1cccc2ccccc12 (centres undefined)
- inhibition at 100 µM (Brugia malayi [1]): 18.9%
- Activity (Brugia malayi [2]): Active

Compound: CCCCCCCCCCCCCCSC1=NC(c2ccc(OC)cc2)C(C(=O)OCC)=C(C)N1 (centres undefined)
- inhibition (Brugia malayi [1]): inactive
- Activity (Brugia malayi [3]): inactive
- Activity (Brugia malayi [4]): inactive
- inhibition (Brugia malayi [5]): inactive
- Activity (Brugia malayi [6]): inactive
- inhibition (Brugia malayi [7]): inactive

Compound: CCCCCCCCCCCCCCSC1=NC(c2cccc3ccccc23)C(C(=O)OCC)=C(C)N1 (centres undefined)
- inhibition at 100 µM (Brugia malayi [1]): 24.3%
- Activity (Brugia malayi [2]): Active

Compound: CCCCCSC1=NC(c2ccc(F)cc2)C(C(=O)OCC)=C(C)N1 (centres undefined)
- inhibition at 100 µM (Brugia malayi [1]): 68.6%
- Activity (Mastomys coucha): Non-toxic
- Activity (Brugia malayi [2]): Active
- Activity (Brugia malayi [8]): 34.31%
- Activity (Brugia malayi [9]): Active
- Activity (Brugia malayi [10]): 46.03%
- Activity (Brugia malayi [11]): 50%
- Activity (Brugia malayi [12]): 30.8%
- Activity (Brugia malayi [13]): 38.1%
- inhibition at 25 µM (Brugia malayi [5]): 25.8%
- Activity (Brugia malayi [14]): Active
- inhibition at 50 µM (Brugia malayi [7]): 68.5%
- Activity (Brugia malayi [15]): 116.5
- Activity (Brugia malayi [16]): 67.71%
- Activity (Brugia malayi [17]): 142.67

Compound: CCCCCSC1=NC(c2ccc(OC)cc2)C(C(=O)OCC)=C(C)N1 (centres undefined)
- inhibition at 100 µM (Brugia malayi [1]): 22.4%
- Activity (Brugia malayi [6]): inactive

Compound: CCCCCSC1=NC(c2cccc3ccccc23)C(C(=O)OCC)=C(C)N1 (centres undefined)
- inhibition (Brugia malayi [1]): inactive
- Activity (Brugia malayi [6]): inactive

Compound: CCN(CC)C(=O)N1CCN(C)CC1.O=C(O)CC(O)(CC(=O)O)C(=O)O [DIETHYLCARBAMAZINE CITRATE]
- inhibition (Brugia malayi [1]): inactive
- Activity (Brugia malayi [18]): inactive
- inhibition (Brugia malayi [19]): inactive
- Activity (Brugia malayi [20]): 29.7%
- Activity (Brugia malayi [21]): 0%
- Activity (Brugia malayi [22]): Active
- Activity (Brugia malayi [4]): inactive
- Activity (Brugia malayi [23]): 20.33
- Activity (Brugia malayi [24]): 10.53%
- Activity (Brugia malayi [6]): inactive
- inhibition (Brugia malayi [7]): inactive
- Activity (Brugia malayi [25]): inactive
- inhibition (Brugia malayi [26]): inactive

Compound: CCCCSC1=NC(c2cccc3ccccc23)C(C(=O)OCC)=C(C)N1 (centres undefined)
- inhibition at 100 µM (Brugia malayi [1]): 49%
- Activity (Mastomys coucha): Non-toxic
- Activity (Brugia malayi [2]): Active
- Activity (Brugia malayi [27]): Active
- Activity (Brugia malayi [11]): 0%
- inhibition at 25 µM (Brugia malayi [5]): 30.4%
- Activity (Brugia malayi [14]): Active
- inhibition (Brugia malayi [7]): inactive
- Activity (Brugia malayi [16]): 25.77%
- Activity (Brugia malayi [17]): 47.33

Compound: CCCCCSC1=NC(c2cccc([N+](=O)[O-])c2)C(C(=O)OCC)=C(C)N1 (centres undefined)
- inhibition at 100 µM (Brugia malayi [1]): 15.4%
- Activity (Brugia malayi [6]): inactive

Compound: CCCCSC1=NC(c2cccc([N+](=O)[O-])c2)C(C(=O)OCC)=C(C)N1 (centres undefined)
- inhibition at 100 µM (Brugia malayi [1]): 25.7%
- Activity (Brugia malayi [2]): Active

Compound: CCCCCCCCCCCCCCSC1=NC(c2ccc(F)cc2)C(C(=O)OCC)=C(C)N1 (centres undefined)
- inhibition (Brugia malayi [1]): inactive
- Activity (Brugia malayi [2]): Active
- Activity (Brugia malayi [4]): inactive
- inhibition (Brugia malayi [7]): inactive

Compound: CCOC(=O)C1=C(C)NC(SCc2ccccc2)=NC1c1ccc(OC)cc1 (centres undefined)
- inhibition at 100 µM (Brugia malayi [1]): 52.1%
- Activity (Mastomys coucha): Non-toxic
- Activity (Brugia malayi [2]): Active
- Activity (Brugia malayi [27]): Active
- Activity (Brugia malayi [11]): 19.66%
- inhibition (Brugia malayi [5]): inactive
- Activity (Brugia malayi [14]): Active
- inhibition at 50 µM (Brugia malayi [7]): 19.3%
- Activity (Brugia malayi [16]): 34.58%
- Activity (Brugia malayi [17]): 89.7

Compound: CCOC(=O)C1=C(C)NC(SCc2ccccc2)=NC1c1cccc([N+](=O)[O-])c1 (centres undefined)
- inhibition at 100 µM (Brugia malayi [1]): 43.1%
- Activity (Brugia malayi [2]): Active

Compound: CCCCCSC1=NC(c2ccc(Cl)cc2)C(C(=O)OCC)=C(C)N1 (centres undefined)
- inhibition (Brugia malayi [1]): inactive
- Activity (Brugia malayi [6]): inactive
